Test results reported in ChEMBL document CHEMBL2385063, “Identification of 2-(2-(1-naphthoyl)-8-fluoro-3,4-dihydro-1H-pyrido[4,3-b]indol-5(2H)-yl)acetic acid (setipiprant/ACT-129968), a potent, selective, and orally bioavailable chemoattractant receptor-homologous molecule expressed on Th2 cells (CRTH2) antagonist” (J Med Chem, 2013).
Active and inactive are the calls of the source. The calls are words filed in the database; no cut-off is given here.

Tests used:
[1] = biological target: T1, Prostaglandin D2 receptor 2 (Homo sapiens, UniProt Q9Y5Y4); experiment: Antagonist activity at human CRTH2 receptor expressed in HEK293 cells assessed as inhibition of PGD2-induced calcium flux after 5 mins by FLIPR assay; type: functional, cell-based
T1 sequence (Q9Y5Y4 whole entry): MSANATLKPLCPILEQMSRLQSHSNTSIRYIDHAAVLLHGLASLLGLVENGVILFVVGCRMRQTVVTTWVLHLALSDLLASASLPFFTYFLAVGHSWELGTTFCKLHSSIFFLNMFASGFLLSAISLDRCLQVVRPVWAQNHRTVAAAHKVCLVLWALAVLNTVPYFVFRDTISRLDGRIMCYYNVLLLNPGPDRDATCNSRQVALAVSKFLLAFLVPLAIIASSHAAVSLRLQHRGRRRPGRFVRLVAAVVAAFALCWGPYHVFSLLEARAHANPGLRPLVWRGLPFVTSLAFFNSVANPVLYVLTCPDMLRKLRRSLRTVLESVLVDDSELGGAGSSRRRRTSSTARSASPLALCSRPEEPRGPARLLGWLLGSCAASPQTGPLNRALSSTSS
In short: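 HEK-293 cells stably expressing hCRTh2 were loaded with 4 μM Fluo-4 AM for 40 min at 37 °C in HBSS/20 mM HEPES pH 7.2. Compound was added 5 min before 50 nM PGD2 (final) in buffer with 0.05% BSA. Peak fluorescence was normalised to no-antagonist control after baseline subtraction; IC50 from four-parameter fit.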

[2] = biological target: T2, Prostaglandin E2 receptor EP3 subtype (Homo sapiens, UniProt P43115); experiment: Antagonist activity at human prostanoid EP3 receptor expressed in HEK293 cells assessed as inhibition of PGE2-induced calcium flux after 60 mins by FLIPR assay; type: functional, cell-based
T2 sequence (P43115 whole entry): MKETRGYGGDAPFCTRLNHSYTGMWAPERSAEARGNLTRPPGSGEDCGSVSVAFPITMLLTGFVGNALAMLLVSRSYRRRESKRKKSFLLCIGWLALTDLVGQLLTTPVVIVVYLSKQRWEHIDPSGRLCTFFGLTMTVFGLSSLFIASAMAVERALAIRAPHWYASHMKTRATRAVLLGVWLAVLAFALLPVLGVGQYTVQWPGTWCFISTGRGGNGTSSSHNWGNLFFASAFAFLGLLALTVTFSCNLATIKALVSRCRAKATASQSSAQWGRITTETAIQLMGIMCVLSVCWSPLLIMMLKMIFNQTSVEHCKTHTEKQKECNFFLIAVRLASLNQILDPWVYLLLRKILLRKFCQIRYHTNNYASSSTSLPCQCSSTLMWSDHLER

[3] = biological target: T3, Prostaglandin D2 receptor 2 (Homo sapiens) (UniProt Q9Y5Y4); experiment: Selectivity factor, ratio of IC50 for recombinant human CRTH2 receptor in presence of human serum albumin to IC50 for recombinant human CRTH2 receptor in absence of human serum albumin
T3 sequence (whole entry): T1 sequence (Q9Y5Y4 whole entry)
In short: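 Competitive [³H]PGD₂ (2.5 nM) displacement on membranes from HEK-293 cells stably expressing hCRTh2. Buffer C was 50 mM Tris, pH 7.4, 100 mM NaCl, 1 mM EDTA and 0.1% BSA, run with or without 0.5% HSA. Membrane was 80 μg protein/well, incubated 90 min at room temperature, then filtered and counted by scintillation. Nonspecific binding was taken with 10 μM PGD₂. f_HSA = IC₅₀(HSA)/IC₅₀(buffer).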

[4] = biological target: T4, Prostaglandin G/H synthase 1 (Ovis aries, UniProt P05979); experiment: Antagonist activity at ovine COX-1
T4 sequence (P05979 whole entry): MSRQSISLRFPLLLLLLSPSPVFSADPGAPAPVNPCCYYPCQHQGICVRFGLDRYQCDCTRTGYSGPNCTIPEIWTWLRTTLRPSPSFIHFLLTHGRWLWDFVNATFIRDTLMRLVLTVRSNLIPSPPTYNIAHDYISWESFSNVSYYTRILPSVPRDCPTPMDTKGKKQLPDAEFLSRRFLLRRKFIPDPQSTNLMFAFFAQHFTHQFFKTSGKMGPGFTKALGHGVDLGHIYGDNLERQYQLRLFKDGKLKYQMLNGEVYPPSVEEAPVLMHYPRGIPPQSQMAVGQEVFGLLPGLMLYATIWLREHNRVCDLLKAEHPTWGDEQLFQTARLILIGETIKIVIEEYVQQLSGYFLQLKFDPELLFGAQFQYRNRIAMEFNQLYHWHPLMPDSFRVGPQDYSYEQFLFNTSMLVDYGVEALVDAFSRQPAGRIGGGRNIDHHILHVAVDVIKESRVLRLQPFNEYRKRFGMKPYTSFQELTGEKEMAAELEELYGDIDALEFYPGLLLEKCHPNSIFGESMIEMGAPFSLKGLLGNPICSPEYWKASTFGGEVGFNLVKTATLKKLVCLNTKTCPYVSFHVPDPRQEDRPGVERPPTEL

[5] = biological target: Prostaglandin E2 receptor EP2 subtype (Homo sapiens, UniProt P43116); experiment: Inhibition of beta-arrestin binding to recombinant human prostanoid EP2 receptor expressed in HEK293 cell membranes by beta-lactamase complementation assay
Sequence of Prostaglandin E2 receptor EP2 subtype (P43116 whole entry): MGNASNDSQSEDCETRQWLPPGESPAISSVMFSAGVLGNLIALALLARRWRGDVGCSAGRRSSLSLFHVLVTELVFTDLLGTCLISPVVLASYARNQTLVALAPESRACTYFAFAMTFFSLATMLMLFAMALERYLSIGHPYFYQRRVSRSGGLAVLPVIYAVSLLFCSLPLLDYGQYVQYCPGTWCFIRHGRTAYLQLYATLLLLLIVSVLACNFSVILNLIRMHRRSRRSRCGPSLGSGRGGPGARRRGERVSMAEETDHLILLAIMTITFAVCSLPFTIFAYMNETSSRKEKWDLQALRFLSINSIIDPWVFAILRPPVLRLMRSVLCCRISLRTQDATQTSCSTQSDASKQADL

[6] = Protein binding in plasma (unknown origin); type: ADME, cell-free; details: read-out: PPB
Thromboxane A2 receptor = biological target: T5, Thromboxane A2 receptor (Homo sapiens, UniProt P21731); experiment: Antagonist activity at human prostanoid TP2 receptor expressed in HEK293 cells assessed as inhibition of calcium flux after 30 to 40 mins by FLIPR assay; type: functional, cell-based
T5 sequence (P21731 whole entry): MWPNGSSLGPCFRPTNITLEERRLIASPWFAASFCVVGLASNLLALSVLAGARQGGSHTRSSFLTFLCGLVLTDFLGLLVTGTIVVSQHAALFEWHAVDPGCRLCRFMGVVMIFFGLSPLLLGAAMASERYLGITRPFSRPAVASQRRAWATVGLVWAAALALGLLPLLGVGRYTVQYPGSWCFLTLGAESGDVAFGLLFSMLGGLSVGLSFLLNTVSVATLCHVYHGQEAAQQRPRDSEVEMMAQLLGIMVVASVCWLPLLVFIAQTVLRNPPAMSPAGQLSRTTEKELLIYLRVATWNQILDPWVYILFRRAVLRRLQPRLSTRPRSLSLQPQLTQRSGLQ

[7] = biological target: T6, G-protein coupled receptor (Canis lupus familiaris) (UniProt Q2A652); experiment: Antagonist activity at dog CRTH2 receptor assessed as inhibition of calcium flux by cell-based FLIPR assay; type: functional
T6 sequence (whole entry): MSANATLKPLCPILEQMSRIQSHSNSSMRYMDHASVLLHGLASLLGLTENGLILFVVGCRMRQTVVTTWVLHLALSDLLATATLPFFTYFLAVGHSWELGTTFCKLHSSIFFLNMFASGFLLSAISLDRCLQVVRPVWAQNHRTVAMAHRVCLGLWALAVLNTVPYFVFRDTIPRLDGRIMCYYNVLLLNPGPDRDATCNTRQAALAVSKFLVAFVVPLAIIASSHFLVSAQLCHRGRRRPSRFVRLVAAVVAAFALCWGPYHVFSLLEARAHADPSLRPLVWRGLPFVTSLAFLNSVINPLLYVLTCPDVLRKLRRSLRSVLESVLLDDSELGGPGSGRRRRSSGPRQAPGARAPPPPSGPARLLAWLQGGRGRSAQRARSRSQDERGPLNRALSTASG

Row | SMILES | IC50 [1] | IC50 [2] | Ratio IC50 [3] | IC50 [4] | IC50 [5] | fraction unbound [6] | IC50 (Thromboxane A2 receptor) | inhibition [7]
1 | O=C(O)Cn1c2c(c3cc(Cl)ccc31)CN(C(=O)c1cccc3ccccc13)CC2 | 30 nM | > 25 µM | 16 | > 10 µM | 7.4 µM | < 0.03 | > 25 µM | Active
2 | O=C(O)Cn1c2c(c3cc(F)cc(Cl)c31)CN(C(=O)c1cccc(Cl)c1)CC2 | 1280 nM | > 25 µM | 1 | > 10 µM | > 10 µM | < 0.03 | > 25 µM | Active
3 | O=C(O)Cn1c2c(c3cc(F)ccc31)CN(C(=O)c1cccs1)CC2 | 40 nM | > 25 µM | 3 | > 10 µM | > 10 µM | < 0.03 | > 25 µM | Active
4 | CCc1ccc(-c2ccc(C(=O)N3CCc4c(c5cccc(Cl)c5n4CC(=O)O)C3)cc2)cc1 | 2600 nM | > 25 µM | 4 | > 10 µM | > 10 µM | < 0.03 | > 25 µM | Active
5 | O=C(O)Cn1c2c(c3ccccc31)CN(C(=O)C1CCCCC1)CC2 | 200 nM | > 25 µM | – | > 10 µM | – | < 0.03 | > 25 µM | Active
6 | O=C(O)Cn1c2c(c3cc(F)ccc31)CN(C(=O)c1cccc3ccccc13)CC2 [SETIPIPRANT] | 30 nM | > 25 µM | 57 | > 10 µM | 2.6 µM | < 0.03 | > 25 µM | inactive
7 | COc1ccc2c(c1)c1c(n2CC(=O)O)CCN(C(=O)c2ccccc2)C1 | – | > 25 µM | – | > 10 µM | – | < 0.03 | > 25 µM | Active
8 | CC(C)c1ccc2c(c1)c1c(n2CC(=O)O)CCN(C(=O)c2ccccc2)C1 | – | > 25 µM | – | > 10 µM | – | < 0.03 | > 25 µM | Active
9 | O=C(O)Cn1c2c(c3ccccc31)CN(C(=O)c1cccc3ccccc13)CC2 | 30 nM | > 25 µM | 47 | > 10 µM | 6.6 µM | < 0.03 | > 25 µM | inactive
10 | O=C(O)Cn1c2c(c3cc(C(F)(F)F)ccc31)CN(C(=O)c1ccccc1)CC2 | 50 nM | > 25 µM | 6 | > 10 µM | > 10 µM | < 0.03 | > 25 µM | Active
11 | O=C(O)Cn1c2c(c3cc(F)ccc31)CN(C(=O)Cc1cccc3ccccc13)CC2 | 70 nM | > 25 µM | 45 | > 10 µM | > 10 µM | < 0.03 | > 25 µM | Active
12 | CCc1ccc(-c2ccc(C(=O)N3CCc4c(c5ccccc5n4CC(=O)O)C3)cc2)cc1 | 190 nM | > 25 µM | 2 | > 10 µM | 6.4 µM | < 0.03 | > 25 µM | Active
13 | Cc1ccc2c(c1)c1c(n2CC(=O)O)CCN(C(=O)c2cccc3ccccc23)C1 | 60 nM | > 25 µM | 38 | > 10 µM | > 10 µM | < 0.03 | > 25 µM | Active
14 | O=C(O)Cn1c2c(c3cc(F)cc(Cl)c31)CN(C(=O)c1cccc3ccccc13)CC2 | 660 nM | > 25 µM | 7 | > 10 µM | 2.7 µM | < 0.03 | > 25 µM | Active
15 | O=C(O)Cn1c2c(c3cc(C(F)(F)F)ccc31)CN(C(=O)c1cccc3ccccc13)CC2 | 20 nM | > 25 µM | 6 | > 10 µM | > 10 µM | < 0.03 | > 25 µM | Active
16 | O=C(O)Cn1c2c(c3cc(F)ccc31)CN(C(=O)Cc1c[nH]c3ccccc13)CC2 | 15 nM | > 25 µM | 7 | > 10 µM | > 10 µM | < 0.03 | > 25 µM | Active
17 | O=C(O)Cn1c2c(c3ccccc31)CN(C(=O)c1cccc(Cl)c1)CC2 | 70 nM | > 25 µM | 3 | > 10 µM | > 10 µM | < 0.03 | > 25 µM | Active
18 | O=C(O)Cn1c2c(c3ccccc31)CN(C(=O)c1ccccc1)CC2 | – | > 25 µM | 1 | > 10 µM | – | < 0.03 | – | Active
19 | O=C(O)Cn1c2c(c3cc(F)ccc31)CN(C(=O)c1cccc(Cl)c1)CC2 | 40 nM | > 25 µM | 7 | > 10 µM | > 10 µM | < 0.03 | > 25 µM | inactive
20 | O=C(O)Cn1c2c(c3cc(F)ccc31)CN(C(=O)CCc1cccc3ccccc13)CC2 | 65 nM | > 25 µM | 3 | > 10 µM | 9.5 µM | < 0.03 | > 25 µM | Active
